According to ChEMBL document CHEMBL1135644, “Effect of spermine conjugation on the cytotoxicity and cellular transport of acridine” (J Med Chem, 2002):
pIC50, pKi: −log10 of the molar value.

Columns and labels:
L1210 [1] = assay: Cellular uptake of conjugates in L1210 cells (control) at a concentration of 1 uM (+/-15% SEM); format: functional, cell-based; conditions: Mus musculus
Procedure, shortened: (§1)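 L1210 cells were seeded at 2 × 10^5 cells/mL with conjugate added at seeding, in medium containing 2 mM aminoguanidine, and cultured 24 h. Washed cells were extracted in 0.2 N HClO4/2 M NaCl for 16 h at 4 °C. Intracellular conjugate was quantified by fluorimetry and expressed as nmol/mg protein. Mean of three determinations (±15%).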

L1210 [2] = assay: In vitro 25% cell growth inhibition by the compound in L1210 cells with 5 mM DFMO addition; format: functional; conditions: Mus musculus
Procedure, shortened: (§2)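 L1210 cells were seeded at 5 × 10^4 cells/mL, and conjugate plus 5 mM DFMO were added at seeding with 2 mM aminoguanidine present. After 48 h, growth was read by MTT at 540 nm relative to DFMO-only controls.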

L1210 [3] = assay: Cellular uptake of conjugates in L1210 cells pretreated with 5 mM DFMO at a concentration of 2 uM (+/-15% SEM); format: functional, cell-based; conditions: Mus musculus
Procedure, shortened: (§3)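 L1210 cells were seeded at 10^5 cells/mL in medium with 5 mM DFMO, and conjugates were added 24 h later. Cells were harvested after a further 24 h, extracted in 0.2 N HClO4/2 M NaCl and assayed by fluorimetry, expressed per mg protein. Mean of three determinations (±15%).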

CHO-MG [4] = assay: In vitro 25% cell growth inhibition by the compound in CHO-MG cells; format: functional, Cricetulus griseus; conditions: Cricetulus griseus, CHO-MG; read-out: IC25
Procedure, shortened: (§4)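 CHO or CHO-MG cells were trypsinized and plated singly at 2 × 10^3 cells/mL in RPMI 1640/10% FCS with 2 mM aminoguanidine (proline for CHO-MG). Conjugates were added after overnight incubation, with 48 h exposure. Growth was read by MTT formazan absorbance at 540 nm relative to untreated controls. The value is the concentration giving 25% or 50% growth inhibition.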

L1210 [5] = assay: Cellular uptake of conjugates in L1210 cells (control) at a concentration of 0.5 uM (+/-15% SEM); format: functional, cell-based; conditions: Mus musculus; procedure, shortened: as §1
CHO-MG [6] = assay: In vitro 25% cell growth inhibition by the compound in CHO-MG cells with 5 mM DFMO addition; format: functional; conditions: Cricetulus griseus
Procedure, shortened: (§5)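 CHO or CHO-MG cells were plated at 2 × 10^3 cells/mL and incubated overnight. Conjugates and 5 mM DFMO were then added together, with 2 mM aminoguanidine present, for 48 h. MTT absorbance at 540 nm was expressed relative to DFMO-treated controls. The value is the concentration inhibiting growth 25% or 50%.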

L1210 [7] = assay: Cellular uptake of conjugates in L1210 cells pretreated with 5 mM DFMO at a concentration of 0.5 uM (+/-15% SEM); format: functional, cell-based; conditions: Mus musculus; procedure, shortened: as §3
L1210 [8] = assay: In vitro 25% cell growth inhibition by the compound in L1210 cells; format: functional; conditions: Mus musculus
Procedure, shortened: (§6)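 L1210 cells were seeded at 5 × 10^4 cells/mL with conjugate added at seeding, in medium with 2 mM aminoguanidine, for 48 h exposure. Growth was measured by MTT absorbance at 540 nm relative to untreated controls.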

L1210 [9] = assay: In vitro 50% cell growth inhibition by the compound in L1210 cells; format: functional, cell-based; conditions: Mus musculus; procedure, shortened: as §6
L1210 [10] = assay: Cellular uptake of conjugates in L1210 cells (control) at a concentration of 2 uM (+/-15% SEM); format: functional, cell-based; conditions: Mus musculus; procedure, shortened: as §1
CHO [11] = assay: In vitro 25% cell growth inhibition by the compound in CHO cells with 5 mM DFMO addition; format: functional; conditions: Cricetulus griseus; procedure, shortened: as §5
CHO [12] = assay: Cellular uptake of conjugates in CHO cells at a concentration of 0.5 uM (+/-15% SEM); format: functional, cell-based; conditions: Cricetulus griseus
Procedure, shortened: (§7)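 Conjugates added 24 h after seeding (1 × 10^5 cells/mL, RPMI 1640 with 10% FCS and 2 mM aminoguanidine; proline added for CHO-MG) and left for 24 h. Cells were washed in 0.14 M NaCl, sonicated in 0.2 N HClO4/2 M NaCl and held 16 h at 4 °C. Conjugate in the supernatant was measured by fluorimetry against standards and expressed per mg protein (Folin). Mean of three determinations (±15%).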

L1210 [13] = assay: Cellular uptake of conjugates in L1210 cells pretreated with 5 mM DFMO at a concentration of 1 uM (+/-15% SEM); format: functional, cell-based; conditions: Mus musculus; procedure, shortened: as §3
CHO [14] = assay: In vitro 50% cell growth inhibition by the compound in CHO cells; format: functional, cell-based; conditions: Cricetulus griseus; procedure, shortened: as §4
CHO-MG [15] = assay: In vitro 50% cell growth inhibition by the compound in CHO-MG cells; format: functional, cell-based; conditions: Cricetulus griseus; procedure, shortened: as §4
L1210 [16] = assay: Inhibition of [14C]SPD uptake by the compound in 5 min initial rate transport assay in L1210 cells; format: functional, cell-based, Mus musculus
L1210 [17] = assay: In vitro 50% cell growth inhibition by the compound in L1210 cells with 5 mM DFMO addition; format: functional, cell-based; conditions: Mus musculus; procedure, shortened: as §2
[18] = Ratio of cellular uptake in CHO cells to that of CHO-MG cells.; format: functional
CHO [19] = assay: In vitro 25% cell growth inhibition by the compound in CHO cells; format: functional; conditions: Cricetulus griseus; procedure, shortened: as §4
L1210 [20] = assay: Cellular uptake of conjugates in L1210 cells in presence of 500 uM SPD at a concentration of 0.5 uM (+/-15% SEM); format: functional, cell-based; conditions: Mus musculus
Procedure, shortened: (§8)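 Same as the L1210 uptake assay: seeded at 2 × 10^5 cells/mL, conjugate plus 500 μM spermidine added together at seeding, 24 h exposure. Extraction in HClO4/NaCl, fluorimetric quantitation, normalized to protein. Mean of three determinations (±15%).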

CHO [21] = assay: In vitro 50% cell growth inhibition by the co mpound in CHO cells with 5 mM DFMO addition; format: functional, cell-based; conditions: Cricetulus griseus; procedure, shortened: as §5
CHO-MG [22] = assay: In vitro 50% cell growth inhibition by the compound in CHO-MG cells with 5 mM DFMO addition; format: functional, cell-based; conditions: Cricetulus griseus; procedure, shortened: as §5
L1210 [23] = assay: Cellular uptake of conjugates in L1210 cells in presence of 500 uM SPD at a concentration of 1 uM (+/-15% SEM); format: functional, cell-based; conditions: Mus musculus; procedure, shortened: as §8
CHO-MG [24] = assay: Cellular uptake of conjugates in CHO-MG cells at a concentration of 0.5 uM (+/-15% SEM); format: functional, cell-based; conditions: Cricetulus griseus; procedure, shortened: as §7
Nucleic Acid = assay: Drug concentration required to produce 50% inhibition of fluorescence bound ethidium to CT-DNA (1.26:1) (+/-SEM 5%); format: functional; conditions: Bos taurus
Procedure, shortened: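 Ethidium displacement: 1 μM CT-DNA with 1.26 μM ethidium bromide; conjugate stock added serially. Fluorescence was read at excitation 546 nm and emission 595 nm. The value is the conjugate concentration cutting DNA-bound ethidium fluorescence by 50%. Mean of three determinations (±5%).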

L1210 [25] = assay: Cellular uptake of conjugates in L1210 cells in presence of 500 uM SPD at a concentration of 2 uM (+/-15% SEM); format: functional, cell-based; conditions: Mus musculus; procedure, shortened: as §8

SMILES	Uptake (nM (mg of protein)-1) (L1210 [1])	IC25 (L1210 [2]) [nM]	Uptake (nM (mg of protein)-1) (L1210 [5])	IC25 (L1210 [8]) [nM]	pIC50 (L1210 [9])	Uptake (nM (mg of protein)-1) (L1210 [10])	Uptake (nM (mg of protein)-1) (CHO [12])	pIC50 (CHO [14])	pIC50 (CHO-MG [15])	pKi (L1210 [16])	pIC50 (L1210 [17])	Ratio [18]	Uptake (nM (mg of protein)-1) (L1210 [20])	Uptake (nM (mg of protein)-1) (L1210 [23])	Uptake (nM (mg of protein)-1) (CHO-MG [24])	Concentration for 50% ethidium displacement from DNA (C50) (Nucleic Acid) [nM]	also measured
Cl.NCCCNCCCCNCCCNCCCNc1c2ccccc2nc2ccccc12	0.307	140	0.186	1400	5.55	0.717	0.167	5.64	5.21	6.89	6.05	3.1	0.053	0.188	0.054	110	Uptake (nM (mg of protein)-1) (L1210 [3]): 1.58; IC25 (CHO-MG [4]): 1800 nM; IC25 (CHO-MG [6]): 2500 nM; Uptake (nM (mg of protein)-1) (L1210 [7]): 0.496; IC25 (CHO [11]): 320 nM; Uptake (nM (mg of protein)-1) (L1210 [13]): 0.728; IC25 (CHO [19]): 900 nM; pIC50 (CHO [21]): 5.89; pIC50 (CHO-MG [22]): 5.14; Uptake (nM (mg of protein)-1) (L1210 [25]): 0.553
NCCCNCCCCNCCCN																	CC50 (Nucleic Acid): 6800 nM
Cl.NCCCNCCCCNCCCNCCCCN=c1c2ccccc2[nH]c2ccccc12	0.362	160	0.193	1100	5.64	0.491	0.081	5.64	5.14	7.08	6.22	3.1	0.094	0.28	0.026	110	
c1ccc2nc3ccccc3cc2c1																142000	
